Published values gathered from unrelated publications.
Lines come from different studies, so protocols differ.
Observed: cell growth or viability

SMILES | cell line | test | conditions | quantity | result
COc1ccc(-c2ccc(-c3ccc(C(=N)N)nc3)s2)cc1 | SNB-75 | SRB | – | GI50 | 1.55 µM
Cc1cc(C)n(C(=S)[S][Au][PH](CCCCCC[PH]([Au][S]C(=S)n2nc(C)cc2C)(c2ccccc2)c2ccccc2)(c2ccccc2)c2ccccc2)n1 | HCC 2998 | – | – | GI50 | 0.252 µM
CC(C)C[C@H](NC(=O)[C@H](Cc1ccccc1)NC(=O)c1cnccn1)B(O)O | OCI-AML-5 | ATP luminescence | – | IC50 | 0.018 µM
S=C([S][Au-][P+](CCCCCC[P+]([Au-][S]C(=S)n1cccn1)(c1ccccc1)c1ccccc1)(c1ccccc1)c1ccccc1)n1cccn1 | HCC 2998 | – | – | GI50 | 0.759 µM
Oc1ccc(Nc2nc(-c3ccc(Cl)cc3)cs2)cc1 | A375M | MTS | 24 h | IC50 | > 100 µM
COc1cc(-c2cn(-c3ccccc3)nn2)cc(OC)c1OC | CCRF-CEM | – | 48 h | CC50 | 34.6 µM
COc1cc(-c2ccc(-c3ccc(C(=N)N)nc3)s2)cc(OC)c1OC | SNB-75 | SRB | – | GI50 | 1.5 µM
O=C1Nc2ccccc2C1=NNc1nnc2n1N=C(c1ccccc1)CS2 | SNB-75 | SRB | 10 µM | inhibition | 35%
Cc1ccc(C)c(COc2cc(NC(=O)c3ccc4c(c3)OCO4)ccc2N(C)S(C)(=O)=O)c1 | HCC 2998 | SRB | 48 h | GI50 | 0.12 µM
COc1ccc(C2=Nn3c(NN=C4C(=O)Nc5ccc(OC)cc54)nnc3SC2)cc1 | UACC-257 | SRB | 10 µM | inhibition | 20%
COc1cccc(Oc2ccccc2NC(=O)CNC(=O)c2cccc3ccccc23)c1 | HCC 2998 | SRB | 48 h | GI50 | 1.26 µM
COc1cc(OC)cc(-c2cn(-c3cc(=O)oc4ccc(Br)cc34)nn2)c1 | CCRF-CEM | – | 48 h | CC50 | 10.5 µM
